Data set [1] concerns the target Prothrombin (Homo sapiens) (UniProt P00734). Description: Inhibition of thrombin in human plasma using Boc-Val-Pro-Arg-AMC as substrate at 25 uM preincubated with enzyme for 15 mins followed by substrate addition and measured for 15 mins by fluorimetric assay. The data set is classed as cell-free. The settings on record: time 30.0 min.
Data set [2] deals with Genome polyprotein (dengue virus type 2, UniProt P29990). In words: Inhibition of NS2B-NS3 protease in DENV2proHeLa system assessed as inhibition of luciferase signal incubated for 24 hrs by luciferase reporter gene assay. Type of data set: cell-based, HeLa. In a few lines:
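HeLa cells stably carrying the reporter system, 2 × 10⁴ per well, given inhibitor at seeding and held 24 h at 37 °C. Cells lysed 15 min at room temperature. Luciferase read for 5 s after injecting coelenterazine (2.75 μM in PBS). Triplicate wells per concentration; percent inhibition taken against untreated cells. EC50/EC90 from 4-parameter dose-response fit, background from cell-free wells subtracted.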
(In general: In a reporter assay the amount or activity of a reporter protein is the signal.)

Data set [3] in a line: Cytotoxicity against human HeLa cells assessed as reduction in cell viability incubated for 24 hrs by CellTiter-Blue assay. The data set is classed as cell-based. The gist of the method:
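Viability by CellTiter-Blue in HeLa or Huh-7 cells exposed to compound dilutions. Plates run in parallel with the reporter assay (HeLa) or the virus titer assay (Huh-7).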

In data set [4] the target is Trypsin (Homo sapiens) (UniProt P07477+P07478+P35030). Description: Inhibition of trypsin (unknown origin) using Boc-Val-Pro-Arg-AMC as substrate at 50 uM preincubated with enzyme for 15 mins followed by substrate addition and measured for 15 mins by fluorimetric assay. The settings on record: time 30.0 min. The data set is classed as protein assay.
The target of data set [5] is Genome polyprotein (dengue virus type 2) (UniProt P29990). In words: Inhibition of NS2B-NS3 protease in DENV2proHeLa system assessed as inhibition of luciferase signal at 12.5 uM incubated for 24 hrs by luciferase reporter gene assay. Type of data set: cell-based. The following applies: HeLa. The gist of the method:
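Stable DENV2proHeLa cells seeded at 2 × 10⁴/well and dosed immediately, then incubated 24 h at 37 °C. Cells lysed 15 min at room temperature. Luciferase read with coelenterazine (2.75 μM in PBS) injection, luminescence 5 s. Triplicates; percent inhibition calculated relative to untreated control; background from cell-free wells.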

This passage reports inhibition, EC50 and CC50 results from ChEMBL document CHEMBL4811254, “Beyond Basicity: Discovery of Nonbasic DENV-2 Protease Inhibitors with Potent Activity in Cell Culture” (J Med Chem, 2021).

Active and inactive are the calls of the source. No rule for the calls is given here. Where only a bound is given, the exact number is not on record here.

As to `CCCCCCCC(=O)N[C@H](C(=O)Nc1cccc(C(N)=O)c1)c1ccc(OCc2ccccc2)cc1`, the inhibition entry in data set [1] and in data set [4] was “inactive” each time. Further, the EC50 in data set [2] turned out to be 2.2 µM. Besides, in data set [3], the CC50 at 24 h was more than 12.5 µM. In addition, the inhibition in data set [5] turned out to be 66%.

As for `NC(=O)c1ccc(CNC(=O)[C@@H](NC(=O)c2cccs2)c2ccc(OCc3ccccc3)cc2)cc1`, the inhibition result in data set [1] and in data set [4] was “inactive” each time. The EC50 in data set [2] stood at 8.4 µM. In data set [3], the CC50 at 24 h is more than 50 µM. Further, the inhibition in data set [5] is 72%.

Regarding `Cc1ccc(C)c(OCCCC(C)(C)C(=O)N[C@H](C(=O)Nc2cccc(C(N)=O)c2)c2ccc(OCc3ccccc3)cc2)c1`, the inhibition entry in data set [1] and in data set [4] was “inactive” throughout. In addition, in data set [2], the EC50 worked out at 1.7 µM. Moreover, the CC50 at 24 h in data set [3] is more than 25 µM. Also, in data set [5], the inhibition is 82%.

With `CCCCCC(=O)N[C@H](C(=O)NCCc1ccc(C(N)=O)cc1)c1ccc(OCc2ccccc2)cc1`, the inhibition result in data set [1] and in data set [4] was “inactive” in each case. The EC50 in data set [2] was 7.7 µM. Besides, the CC50 at 24 h in data set [3] is more than 100 µM. Besides, the inhibition in data set [5] stood at 62%.

Regarding `CC(C)CCOc1ccc(C(=O)N[C@H](C(=O)Nc2cccc(C(N)=O)c2)c2ccc(OCc3ccccc3)cc2)cc1`, the inhibition result in data set [1] and in data set [4] was “inactive” throughout. For the same compound, the CC50 at 24 h in data set [3] was more than 50 µM. Also, the inhibition in data set [5] came to 49%.

`NC(=O)c1ccc(CNC(=O)[C@@H](NC(=O)/C=C/c2ccccc2)c2ccc(OCc3ccccc3)cc2)cc1`: the inhibition entry in data set [1] and in data set [4] was “inactive” each time. Further, the cytotoxic concentration (CC50) at 24 h in data set [3] is more than 50 µM. Also, in data set [5], the inhibition worked out at 34%.

For `CCCCCC(=O)N[C@@H](Cc1ccccc1)C(=O)NCc1ccc(C(N)=O)cc1`, the inhibition entry in data set [1] and in data set [4] was “inactive” in each case. The CC50 at 24 h in data set [3] is more than 50 µM. Also, the inhibition in data set [5] is less than 10%.

Consider `CCCCCC(=O)N[C@H](C(=O)Nc1ccccc1C(N)=O)c1ccc(OCc2ccccc2)cc1`, for which the inhibition entry in data set [1] and in data set [4] was “inactive” throughout. Further, in data set [3], the CC50 at 24 h is more than 50 µM. The inhibition in data set [5] is 13%.

For `NC(=O)c1ccc(CNC(=O)[C@@H](NCc2ccccc2)c2ccc(OCc3ccccc3)cc2)cc1`, the inhibition result in data set [1] and in data set [4] was “inactive” each time. For the same compound, in data set [3], the CC50 at 24 h was more than 50 µM. In addition, in data set [5], the inhibition worked out at 36%.

With `Cc1ccc(C(=O)c2cc(O)c(O)c([N+](=O)[O-])c2)cc1` [TOLCAPONE], the EC50 in data set [2] was found to be 7.1 µM. The CC50 at 24 h in data set [3] is more than 25 µM. The inhibition in data set [5] is 59%.

Turning to `CCCCCC(=O)N[C@H](C(=O)N1CCC(C(N)=O)CC1)c1ccc(OCc2ccccc2)cc1`, the inhibition result in data set [1] and in data set [4] was “inactive” in each case. Besides, in data set [3], the CC50 at 24 h was more than 50 µM. For the same compound, the inhibition in data set [5] was 28%.

For the compound `CCCCCC(=O)N[C@H](C(=O)NCc1ccc(C(=O)O)cc1)c1ccc(OCc2ccccc2)cc1`, the inhibition result in data set [1] and in data set [4] was “inactive” each time. Moreover, the CC50 at 24 h in data set [3] is more than 50 µM. In addition, the inhibition in data set [5] came out at 14%.

Consider `NC(=O)c1cccc(NC(=O)[C@@H](NC(=O)C2CCN(c3ccccc3)CC2)c2ccc(OCc3ccccc3)cc2)c1`, for which the inhibition entry in data set [1] and in data set [4] was “inactive” in each case. For the same compound, in data set [3], the CC50 at 24 h was more than 50 µM. Further, the inhibition in data set [5] came out at 46%.

In the case of `CCCCCC(=O)N[C@H](C(=O)NCCc1ccccc1)c1ccc(OCc2ccccc2)cc1`, the inhibition entry in data set [1] and in data set [4] was “inactive” each time. In addition, the CC50 at 24 h in data set [3] is less than 12.5 µM.

Take `CCCCCC(=O)N[C@H](C(=O)Nc1ccc(S(N)(=O)=O)cc1)c1ccc(OCc2ccccc2)cc1`: the inhibition result in data set [1] and in data set [4] was “inactive” each time. For the same compound, in data set [3], the CC50 at 24 h was more than 50 µM. Also, the inhibition in data set [5] is less than 10%.

As for `CCCCCC(=O)N[C@@H](C(=O)NCc1ccc(C(N)=O)cc1)c1ccc(OCc2ccccc2)cc1`, the inhibition entry in data set [1] and in data set [4] was “inactive” in each case. The CC50 at 24 h in data set [3] was more than 50 µM. Moreover, the inhibition in data set [5] was 35%.

As for `CCCCCC(=O)N[C@H](C(=O)NCc1ccccc1)c1ccc(OCc2ccccc2)cc1`, the inhibition entry in data set [1] and in data set [4] was “inactive” in each case. In addition, in data set [3], the CC50 at 24 h is more than 50 µM. The inhibition in data set [5] is less than 10%.

Take `COCCOCC(=O)N[C@H](C(=O)NCc1ccc(C(N)=O)cc1)c1ccc(OCc2ccccc2)cc1`: the inhibition entry in data set [1] and in data set [4] was “inactive” in each case. Also, in data set [3], the CC50 at 24 h is more than 50 µM. Besides, in data set [5], the inhibition was determined as 27%.

On to `CCCCCC(=O)N[C@H](C(=O)Nc1ccc(OC)cc1)c1ccc(OCc2ccccc2)cc1`, for which the inhibition entry in data set [1] and in data set [4] was “inactive” in each case. The CC50 at 24 h in data set [3] is more than 25 µM. Besides, the inhibition in data set [5] is 10%.

In the case of `CCCC(O)C(=O)N[C@H](C(=O)NCc1ccc(C(N)=O)cc1)c1ccc(OCc2ccccc2)cc1` (some centres not stated), the inhibition entry in data set [1] and in data set [4] was “inactive” each time. The CC50 at 24 h in data set [3] is more than 50 µM. Further, in data set [5], the inhibition was less than 10%.

With `CCCCCC(=O)N[C@H](C(=O)NCc1ccc(Cl)cc1)c1ccc(OCc2ccccc2)cc1`, the inhibition result in data set [1] and in data set [4] was “inactive” each time. The CC50 at 24 h in data set [3] is more than 50 µM. In addition, the inhibition in data set [5] came to 14%.

In the case of `NC(=O)c1ccc(CNC(=O)[C@@H](N)c2ccc(OCc3ccccc3)cc2)cc1`, the inhibition result in data set [1] and in data set [4] was “inactive” throughout. In addition, in data set [3], the CC50 at 24 h is more than 50 µM. Further, the inhibition in data set [5] came out at 33%.

In the case of `CCCCCC(=O)N[C@@H](C(=O)NCc1ccc(C(N)=O)cc1)c1ccc(OCc2ccc(C(F)(F)F)cc2)cc1`, the inhibition entry in data set [1] and in data set [4] was “inactive” throughout. In data set [3], the CC50 at 24 h was more than 50 µM. In addition, the inhibition in data set [5] amounted to 42%.

As for `NCCCCCC(=O)N[C@H](C(=O)NCc1ccc(C(N)=O)cc1)c1ccc(OCc2ccccc2)cc1`, the inhibition entry in data set [1] and in data set [4] was “inactive” each time. The CC50 at 24 h in data set [3] was more than 50 µM. Also, in data set [5], the inhibition stood at 14%.

Consider `CCCCCC(=O)N[C@H](C(=O)NCc1ccc(C(=O)NO)cc1)c1ccc(OCc2ccccc2)cc1`, for which the inhibition result in data set [1] and in data set [4] was “inactive” throughout. For the same compound, the CC50 at 24 h in data set [3] is more than 50 µM. The inhibition in data set [5] amounted to 40%.

`CCCCCC(=O)N[C@H](C(=O)NCC1CCC(C(N)=O)CC1)c1ccc(OCc2ccccc2)cc1` (some centres not stated): the inhibition entry in data set [1] and in data set [4] was “inactive” throughout. In data set [3], the CC50 at 24 h was more than 50 µM. The inhibition in data set [5] amounted to 29%.

`CCCCCC(=O)N[C@H](C(=O)NCc1ccc(NC(N)=O)cc1)c1ccc(OCc2ccccc2)cc1`: the inhibition result in data set [1] and in data set [4] was “inactive” in each case.

On to `CCCCCC(=O)N[C@H](C(=O)NCc1ccc(C(N)=O)cc1)c1ccc(O)cc1`, for which the inhibition result in data set [1] and in data set [4] was “inactive” throughout. For the same compound, in data set [3], the CC50 at 24 h was more than 100 µM. The inhibition in data set [5] is less than 10%.

`NC(=O)c1ccc(CNC(=O)[C@@H](NC(=O)C2CCC2)c2ccc(OCc3ccccc3)cc2)cc1`: the inhibition entry in data set [1] and in data set [4] was “inactive” each time. For the same compound, the CC50 at 24 h in data set [3] is more than 50 µM. Besides, the inhibition in data set [5] worked out at 45%.

Regarding `CCCCCC(=O)N[C@H](C(=O)NCc1cccc(OC)c1)c1ccc(OCc2ccccc2)cc1`, the inhibition result in data set [1] and in data set [4] was “inactive” throughout. Besides, the CC50 at 24 h in data set [3] was more than 50 µM. Further, the inhibition in data set [5] is less than 10%.

Consider `CCCCCC(=O)N[C@H](C(=O)NCc1ccc(C(N)=O)cc1)c1ccc(C(F)(F)F)cc1`, for which the inhibition result in data set [1] and in data set [4] was “inactive” throughout. Moreover, in data set [3], the CC50 at 24 h was more than 50 µM. Further, the inhibition in data set [5] came out at 31%.

Turning to `CCCCCC(=O)N[C@H](C(=O)NCc1ccc(C(N)=O)cc1)c1ccccc1`, the inhibition entry in data set [1] and in data set [4] was “inactive” throughout. Also, in data set [3], the CC50 at 24 h is more than 50 µM. The inhibition in data set [5] was determined as 15%.

Consider `CCCCCC(=O)N[C@H](C(=O)Nc1ccc(CC(N)=O)cc1)c1ccc(OCc2ccccc2)cc1`, for which the inhibition result in data set [1] and in data set [4] was “inactive” throughout. Besides, the CC50 at 24 h in data set [3] was more than 50 µM. For the same compound, the inhibition in data set [5] worked out at 47%.

As usually defined, the inhibition is the drop in the measured response relative to a control, in per cent. The term EC50 denotes the midpoint of the concentration-response curve. Broadly, the CC50 is the concentration that lowers cell viability or growth by half.
